Source: paper PMC3304100 (Molecular Pharmaceutics, 2011)

Legend:
rat gut wall = experiment: In situ single-pass intestinal perfusion in rats; format: in vivo; conditions: pH 5.5, n=4, metoprolol co-perfused as reference
Method in brief: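 Fasted (12–18 h) male Wistar rats (250–280 g), ketamine-xylazine im. ~10 cm jejunal, mid-intestinal or ileal segment cannulated and perfused at 0.18 ml/min with pH 5.5 MES buffer, 290 mosm/l, containing phenol red and metoprolol. Drug concentration = highest oral dose/250 ml. After 1 h to steady state, outlet sampled every 10 min for 1 h; HPLC. Peff by plug-flow model, water-flux corrected, R 0.2 cm.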

[1] = cited from earlier work
hPepT1 = target: T1, hPepT1 (Homo sapiens, UniProt P46059); experiment: Uptake in hPepT1 transfected vs non-transfected HeLa cells; format: cell-based; conditions: 1mM, pH 6.0, 45 min, 37°C, n=3
T1 sequence (P46059 1-708): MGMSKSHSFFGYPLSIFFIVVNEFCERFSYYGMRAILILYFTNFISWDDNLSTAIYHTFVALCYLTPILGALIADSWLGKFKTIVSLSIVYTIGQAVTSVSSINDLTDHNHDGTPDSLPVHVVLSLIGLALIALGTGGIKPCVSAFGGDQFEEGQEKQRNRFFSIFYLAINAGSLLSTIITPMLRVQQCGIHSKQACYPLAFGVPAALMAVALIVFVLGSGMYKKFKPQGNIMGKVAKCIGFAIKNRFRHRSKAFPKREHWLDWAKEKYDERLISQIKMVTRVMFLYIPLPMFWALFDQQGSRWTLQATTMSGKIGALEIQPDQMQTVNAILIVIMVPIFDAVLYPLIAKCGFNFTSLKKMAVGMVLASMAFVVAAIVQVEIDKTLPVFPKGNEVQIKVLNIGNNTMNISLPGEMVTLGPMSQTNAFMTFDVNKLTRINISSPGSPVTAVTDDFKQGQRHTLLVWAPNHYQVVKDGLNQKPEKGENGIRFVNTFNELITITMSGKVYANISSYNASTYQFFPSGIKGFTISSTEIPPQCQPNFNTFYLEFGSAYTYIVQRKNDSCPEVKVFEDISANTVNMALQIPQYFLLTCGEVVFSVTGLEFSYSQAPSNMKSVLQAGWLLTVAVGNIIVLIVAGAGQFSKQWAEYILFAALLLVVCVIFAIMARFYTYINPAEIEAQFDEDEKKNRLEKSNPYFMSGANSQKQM
Method in brief: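 HeLa cells transduced with hPepT1-carrying adenovirus and used two days post-infection; non-transfected HeLa cells served as control. Cells were washed with pH 6.0 uptake buffer, then exposed to test compound (1mM) in uptake buffer at 37°C for 45 min and washed ice-cold. They were extracted in methanol:water (50:50) for 1 h at room temperature, and the supernatant was filtered and quantified by LC-MS. Sample protein was measured by DC assay against a BSA standard.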

| Effective permeability (Peff), in words (rat gut wall) | Uptake in HeLa/hPepT1 cells compared to non-transfected HeLa cells (hPepT1) | Compound | Absolute oral availability [1] |
| --- | --- | --- | --- |
| absolutely no permeability |  | CC(=O)N[C@H]1[C@H]([C@H](O)[C@H](O)CO)OC(C(=O)O)=C[C@@H]1N=C(N)N [Zanamivir] | approximately 2% |
|  | ~ 5 fold | CC(C)[C@H](N)C(=O)OCCOCn1cnc2c(=O)[nH]c(N)nc21 [Valacyclovir] |  |
